ChEMBL document CHEMBL3393048, “Discovery of potent cytotoxic ortho-aryl chalcones as new scaffold targeting tubulin and mitosis with affinity-based fluorescence” (J Med Chem, 2014)
Calls of active or inactive are those of the source. No cut-off for these calls is given here.

Key:
A549 [1] = assay: Cell cycle arrest in human A549 cells assessed as accumulation at G2/M phase at 62.5 nM after 24 hrs by Hoechst 33342 staining-based ArrayScanVTI analysis; type: functional
Procedure, shortened: (§1)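 A549 cells were seeded at 5000/well, cultured overnight, then treated 24 h over a 7.81–250 concentration series. Cells were fixed in prewarmed paraformaldehyde 10 min, permeabilized with Triton X-100, and nuclei stained with Hoechst 33342. Imaging was by ArrayScan VTI high-content analysis. Phase percentage = cells within a gated fluorescence intensity / total cells counted.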

[2] = Drug resistance index, ratio of IC50 for vincristine-resistant human HCT8 cells to IC50 for human HCT8 cells; type: functional, HCT-8
Procedure, shortened: (§2)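 Drug resistance index = IC50 in the resistant line / IC50 in its parental line. […] Pairs: A549/CDDP vs A549, MCF-7/DOX vs MCF-7, A2780/TAX vs A2780, HCT-8/VCT vs HCT-8.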

Tubulin = assay: Inhibition of tubulin polymerization (unknown origin) by DAPI staining-based fluorescence microscopy; type: protein-complex assay, Homo sapiens
Procedure, shortened: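 Purified tubulin (99% pure; 20 μM as supplied) mixed with compound in general tubulin buffer (80 mM PIPES pH 6.9, 2.0 mM MgCl₂, 0.5 mM EGTA) with 1 mM GTP, 20% glycerol and DAPI reporter. Polymerization tracked kinetically at 37 °C as fluorescence rise (ex 360, em 450 nm). Duplicate wells per concentration. IC50 from at least two independent experiments.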

[3] = Antiproliferative activity against human HCT8 cells after 48 hrs by SRB method; type: functional, cell-based; conditions: HCT-8, 48 h
Procedure, shortened: (§3)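 SRB assay. Cells in DMEM high glucose with 10% FBS were seeded at 5000/well and grown 24 h; a day-0 plate was fixed at that point. Compounds were added in triplicate for 48 h. IC50 came from nonlinear regression of dose–response curves from at least two independent experiments.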

A549 [4] = assay: Cell cycle arrest in human A549 cells assessed as accumulation at G2/M phase at 7.81 to 250 nM after 24 hrs by Hoechst 33342 staining-based ArrayScanVTI analysis; type: functional; procedure, shortened: as §1
A549 [5] = assay: Drug resistance index, ratio of IC50 for cis-platinum-resistant human A549 cells to IC50 for human A549 cells; type: functional; procedure, shortened: as §2
HepG2 = assay: Antiproliferative activity against human HepG2 cells after 48 hrs by SRB method; type: functional, cell-based; conditions: HepG2, 48 h; procedure, shortened: as §3
A549 [6] = assay: Antiproliferative activity against human A549 cells after 48 hrs by SRB method; type: functional, cell-based; conditions: A549, 48 h
Procedure, shortened: as §3, with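 “h. Cells were fixed with TCA at 4 °C for 1 h, stained with 0.4% SRB, and the dye was solubilized in 10 mM Tris pH 10.4. OD was read at 515 nm with day-0 OD subtracted.” for “h.”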

MCF7 [7] = assay: Antiproliferative activity against doxorubicin-resistant human MCF7 cells after 48 hrs by SRB method; type: functional, cell-based; conditions: MCF7, 48 h; procedure, shortened: as §3
A2780 [8] = assay: Drug resistance index, ratio of IC50 for taxol-resistant human A2780 cells to IC50 for human A2780 cells; type: functional; procedure, shortened: as §2
A549 [9] = assay: Antiproliferative activity against cis-platinum-resistant human A549 cells after 48 hrs by SRB method; type: functional, cell-based; conditions: A549, 48 h
Procedure, shortened: as §3, with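 “h. Cells were fixed with TCA at 4 °C for 1 h, stained with 0.4% SRB, and the dye was solubilized in 10 mM Tris pH 10.4. OD was read at 515 nm with day-0 OD subtracted.” for “h.”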

A2780 [10] = assay: Antiproliferative activity against human A2780 cells after 48 hrs by SRB method; type: functional, cell-based; conditions: A2780, 48 h; procedure, shortened: as §3
A2780 [11] = assay: Antiproliferative activity against taxol-resistant human A2780 cells after 48 hrs by SRB method; type: functional, cell-based; conditions: A2780, 48 h; procedure, shortened: as §3
[12] = Antiproliferative activity against vincristine-resistant human HCT8 cells after 48 hrs by SRB method; type: functional, cell-based; conditions: HCT-8, 48 h
Procedure, shortened: as §3, with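 “h. Cells were fixed with TCA at 4 °C for 1 h, stained with 0.4% SRB, and the dye was solubilized in 10 mM Tris pH 10.4. OD was read at 515 nm with day-0 OD subtracted.” for “h.”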

MCF7 [13] = assay: Antiproliferative activity against human MCF7 cells after 48 hrs by SRB method; type: functional, cell-based; conditions: MCF7, 48 h; procedure, shortened: as §3
SW480 = assay: Antiproliferative activity against human SW480 cells after 48 hrs by SRB method; type: functional, cell-based; conditions: SW480, 48 h; procedure, shortened: as §3
[14] = Antiproliferative activity against human CNE2 cells after 48 hrs by SRB method; type: functional, cell-based; conditions: CNE-2, 48 h; procedure, shortened: as §3
MCF7 [15] = assay: Drug resistance index, ratio of IC50 for doxorubicin-resistant human MCF7 cells to IC50 for human MCF7 cells; type: functional; procedure, shortened: as §2
Tubulin (Homo sapiens) [16] = molecular target: T1, Tubulin (Homo sapiens) (UniProt P68371+Q9H4B7+P0DPH7+P68366+Q13509+Q71U36+P04350+Q3ZCM7+P07437+P68363+Q9BQE3+Q6PEY2+Q13885+Q9BVA1+Q9BUF5); assay: Displacement of (E)-3-(4-(Dimethylamino)phenyl)-1-(4'-fluoro[1,1'-biphenyl]-2-yl)prop-2-en-1-one from tubulin (unknown origin) by fluorescence assay; type: protein-complex assay
Procedure, shortened: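 Competition assay. Tubulin (4 μM) and probe (8 μM) in general tubulin buffer at 37 °C were incubated until fluorescence plateaued (about 30 min; excitation 430, emission 510 nm). Competitors were then added at 0–80 μM and kinetics recorded at 37 °C. The stable F/F0 ratio was plotted against competitor concentration and fitted.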

Tubulin (Homo sapiens) [17] = molecular target: T1, Tubulin (Homo sapiens); assay: Inhibition of tubulin polymerization (unknown origin) at 5 uM by DAPI staining-based fluorescence microscopy; type: protein-complex assay
A549 [18] = assay: Cell cycle arrest in human A549 cells assessed as accumulation at G2/M phase at 125 nM after 24 hrs by Hoechst 33342 staining-based ArrayScanVTI analysis; type: functional; procedure, shortened: as §1

Row | IC50 (Tubulin) [nM] | IC50 (HepG2) [nM] | IC50 (A549 [6]) [nM] | IC50 (MCF7 [7]) [nM] | IC50 (A549 [9]) [nM] | IC50 (A2780 [10]) [nM] | IC50 (A2780 [11]) [nM] | IC50 (MCF7 [13]) [nM] | IC50 (SW480) [nM] | Structure (SMILES) | Ratio IC50 [2] | IC50 [3] [nM] | Activity (A549 [4]) | Ratio IC50 (A549 [5]) | Ratio IC50 (A2780 [8]) | IC50 [12] [nM] | IC50 [14] [nM] | Ratio IC50 (MCF7 [15]) | also measured
1 | 3400 | 30 | 82 | 24 | 74 | 63 | 230 | 220 | 41 | COc1ccc(/C=C/C(=O)c2ccccc2-c2ccc(F)cc2)cc1B(O)O | 1.3 | 63 | Active | 1.1 | 3.6 | 84 | 21 | 0.6 | Activity (A549 [1]): Active
2 |  |  |  | 4300 | 56 |  | 930 |  |  | CC[C@]1(O)C[C@H]2CN(CCc3c([nH]c4ccccc34)[C@@](C(=O)OC)(c3cc4c(cc3OC)N(C=O)[C@H]3[C@@](O)(C(=O)OC)[C@H](OC(C)=O)[C@]5(CC)C=CCN6CC[C@]43[C@@H]65)C2)C1 [VINCRISTINE] |  |  |  | 4.7 |  | 1900 |  | 1063 | Activity (Tubulin (Homo sapiens) [16]): inactive
3 |  | 3200 | 8500 |  |  |  |  | 4900 | 7600 | COc1ccc(/C=C/C(=O)c2ccccc2-c2ccc(OC)c(OC)c2)cc1OC |  |  |  |  |  |  | 2500 |  | inhibition (Tubulin (Homo sapiens) [17]): inactive
4 | 1800 | 93 | 140 | 120 | 210 | 170 | 690 | 670 | 61 | COc1ccc(/C=C/C(=O)c2ccccc2-c2ccc(F)cc2)cc1 | 1 | 220 | Active | 1.1 | 4.1 | 230 | 53 | 0.29 | Activity (A549 [18]): Active
